Assay results reported in ChEMBL document CHEMBL1140091, “2-aminothienopyridazines as novel adenosine A1 receptor allosteric modulators and antagonists” (J Med Chem, 2008).
pEC50, pKi: −log10 of the molar value. Values joined by “and” are separate entries in the source; they are usually repeats but may differ in a detail not shown here. Identical values can stand only once. Active and inactive are the calls of the source. The rule behind the calls is not given here.

Assays:
[1] = biological target: T1, Adenosine receptor A1 (Homo sapiens, UniProt P30542); experiment: Modulation of human adenosine A1 receptor expressed in CHO-K1 cells assessed as allosteric effect on [125I]ABA dissociation; assay type: cell-based
T1 sequence (P30542 whole entry): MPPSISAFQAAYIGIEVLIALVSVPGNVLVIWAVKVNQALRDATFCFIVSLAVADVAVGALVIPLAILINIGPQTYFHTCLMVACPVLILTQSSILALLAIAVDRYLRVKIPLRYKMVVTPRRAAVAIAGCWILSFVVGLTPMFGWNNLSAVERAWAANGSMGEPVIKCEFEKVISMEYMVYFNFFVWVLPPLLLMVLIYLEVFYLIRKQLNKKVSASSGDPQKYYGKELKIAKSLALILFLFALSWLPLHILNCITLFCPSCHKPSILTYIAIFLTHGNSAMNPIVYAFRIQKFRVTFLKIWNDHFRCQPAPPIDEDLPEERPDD

[2] = biological target: T2, Adenosine receptor A1 (Homo sapiens) (UniProt P30542); experiment: (§1) Antagonist activity at human adenosine A1 receptor expressed in FlpIn-CHO cells assessed as inhibition of R-PIA-mediated ERK1/2 phosphorylation; assay type: functional, cell-based
T2 sequence (whole entry): T1 sequence (P30542 whole entry)

[3] = biological target: T2, Adenosine receptor A1 (Homo sapiens); experiment: Modulation of human adenosine A1 receptor expressed in CHO-K1 cells assessed as stabilization of [125I]ABA-receptor-G protein ternary complex at 50 uM by dissociation kinetic assay; assay type: cell-based
Procedure, shortened: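 CHO-K1 membranes with human A1AR (10 µg) equilibrated 90 min at room temperature with 0.5 nM [125I]-ABA in 10 mM HEPES pH 7.2, 0.5 mM MgCl2, 1 U/mL ADA. Modulator (0.1-50 µM final) added for 30 min. Dissociation started with 100 µM BW-1433 plus 25 µM GTPγS for 10 min, then filtration and counting. K-score = 100×(B−Bo)/(Beq−Bo); n = 3. EC50 from variable-slope sigmoidal fit.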

[4] = biological target: T2, Adenosine receptor A1 (Homo sapiens); experiment: Displacement of [3H]CPX from human adenosine A1 receptor expressed in CHO-K1 cells at 50 uM; assay type: cell-based
Procedure, shortened: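 Incubated with 2 nM [3H]CPX and 50 µM modulator (final) for 90 min at room temperature. Nonspecific binding defined with 100 µM NECA. Filtration and scintillation counting; triplicate, given as % inhibition versus control.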

[5] = biological target: T1, Adenosine receptor A1; experiment: as §1; assay type: functional, cell-based; settings: read-out: pA2 (converted)
[6] = biological target: T2, Adenosine receptor A1 (Homo sapiens); experiment: Inverse agonist activity at human adenosine A1 receptor assessed as reduction of inhibition of R-PIA-mediated [35S]GTPgammaS binding to G protein; assay type: functional
Procedure, shortened: (§2)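 Membranes (15 µg) from CHO FlpIn cells stably expressing human A1AR. Preincubated 60 min at 30 °C in 10 mM HEPES, 100 mM NaCl, 10 mM MgCl2, pH 7.4, with 10 µM GDP, R-PIA (0.01 nM - 1 µM) ± increasing modulator concentrations. [35S]GTPγS (100 pM) then added for another 30 min at 30 °C. Filtration and scintillation counting; three experiments in duplicate.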

[7] = biological target: T1, Adenosine receptor A1; experiment: Antagonist activity at human adenosine A1 receptor expressed in CHO-K1 cells assessed as reduction of [3H]CCPA specific equilibrium binding; assay type: cell-based
[8] = biological target: T1, Adenosine receptor A1; experiment: Antagonist activity at human adenosine A1 receptor assessed as inhibition of R-PIA-mediated [35S]GTPgammaS binding to G protein; assay type: functional; settings: read-out: pA2 (converted); procedure, shortened: as §2

pEC50 [1] | Activity [3] | inhibition [4] | Structure (SMILES) | other results
5.31 | 68.5% | 21.5% | CCOC(=O)c1nn(-c2ccc(OS(=O)(=O)C(F)(F)F)cc2)c(=O)c2c(N)scc12 | Activity [2]: inactive
5.01 | 59% | 23% | CCOC(=O)c1nn(-c2ccc(C(C)(C)C)cc2)c(=O)c2c(N)scc12 | Activity [2]: inactive
– | < 5% | – | CCOC(=O)c1c(N)sc2c1-c1ccccc1C2 | –
– | < 5% | – | Nc1nccnc1C(=O)N/N=C/c1ccco1 | –
– | < 5% | – | Nc1nccnc1C(=O)N/N=C/c1ccc(C(F)(F)F)cc1 | –
5.40 | 80.3% and 80% | 32.3% | Cc1c(C(=O)Nc2ccccc2)sc(N)c1C(N)=O | Activity [2]: inactive
– | < 5% | – | CCOC(=O)c1cnn(C)c1N | –
– | 5% | – | COc1ccc(-n2nc(C(=O)OC(C)(C)C)c3csc(N)c3c2=O)cc1 | –
4.95 | 33.2% | 50.3% | Cc1sc(N)c(C(=O)c2cccs2)c1C | Activity [2]: inactive
5.37 | 68.6% | 92.5% | CCOC(=O)c1nn(-c2ccc(OC)cc2)c(=O)c2c(N)scc12 | Kb [5]: 0.2 µM
– | < 5% | – | NC(=O)c1cc(Cl)c(Cl)cc1C(N)=O | –
4.87 | 60.4% | 22.8% | CCOC(=O)c1nn(-c2ccccc2)c(=O)c2c(N)scc12 | Kb [5]: 0.0158 µM
5.57 | 66.1% | 32% | CCOC(=O)c1nn(-c2cccc(C(F)(F)F)c2)c(=O)c2c(N)scc12 | Activity [2]: inactive
– | < 5% | – | CCOC(=O)c1c(C)nsc1N | –
5.59 | 55.8% | 29.5% | COc1ccc(-n2nc(C(=O)O)c3csc(N)c3c2=O)cc1 | Activity [2]: inactive
– | < 5% | – | Nc1ccc(Cl)cc1C(=O)NCc1ccncc1 | –
5.24 | 69.2% | 100% | CCOC(=O)c1nn(-c2cccc(Cl)c2)c(=O)c2c(N)scc12 | Activity [6]: Dose-dependent effect; pKi [7]: 8.24; Kb [5]: 0.002 µM; Kb [8]: 0.00794 µM
– | < 5% | – | NC(=O)c1ncccc1C(=O)O | –
– | < 5% | – | Nc1c2c(=O)cc(-c3ccccc3)[nH]c2nn1-c1ccccc1 | –
– | < 5% | – | NNC(=O)c1nccnc1N | –
5.01 | – | – | Nc1scc2c(C(=O)O)nn(-c3ccccc3)c(=O)c12 | –

pEC50 [1] | Activity [3] | inhibition [4] | Structure (SMILES) | other results
– | < 5% | – | Nc1ccccc1C(=O)NC1CCCCNC1=O (stereo not drawn) | –
– | 6% | – | Nc1cc(Cl)ccc1C(=O)N1CCSCC1 | –
– | < 5% | – | Nc1ccccc1C(=O)NNc1ccccc1Cl | –
5.08 | 81% | 77.2% | CCOC(=O)c1nn(-c2ccc(C(F)(F)F)cc2)c(=O)c2c(N)scc12 | Activity [2]: inactive
– | < 5% | – | CCOC(=O)c1cn[nH]c1N | –
4.89 | 19.6% | 73.4% | CCOC(=O)c1nn(-c2ccc([N+](=O)[O-])cc2)c(=O)c2c(N)scc12 | Activity [2]: inactive
– | < 5% | – | Cc1nc2ccccc2c(C(=O)O)c1N | –
– | < 5% | – | NC(=O)c1nnc2ccccc2c1N | –
– | < 5% | – | Nc1nccnc1C(=O)NNS(=O)(=O)c1ccc(Cl)cc1 | –
– | < 5% | – | Nc1ccccc1C(=O)N/N=C/c1ccc2c(c1)OCO2 | –
5.15 | 75.9% | 65.8% | CCOC(=O)c1nn(-c2ccc(O)cc2)c(=O)c2c(N)scc12 | Kb [5]: 0.0398 µM
– | < 5% | – | Cc1nn(-c2ccccc2)c2nc(N)c(C(N)=O)cc12 | –
– | 11% | – | CCOC(=O)c1cnc(SCC(=O)c2cc(Cl)c(Cl)s2)nc1N | –
– | < 5% | – | CSc1nc(C(N)=O)c(N)s1 | –
– | < 5% | – | COc1cccc(-c2cc3c(c(N)c2C#N)c(=O)oc2ccccc23)c1 | –
– | < 5% | – | Nc1[nH]nc2[nH]c(-c3ccccc3)cc(=O)c12 | –
– | < 5% | – | NC(=O)c1nnn(Cc2ccc(F)cc2)c1N | –
– | < 5% | – | NC(=O)c1nnn(Cc2ccc(Cl)cc2)c1N | –
– | < 5% | – | Nc1nccnc1C(=O)N/N=C/c1ccc(Cl)cc1 | –
5.15 | 65.4% | 100% | CCOC(=O)c1nn(-c2ccc(I)cc2)c(=O)c2c(N)scc12 | Kb [5]: 0.0794 µM
– | < 5% | – | Nc1ccc(Cl)cc1C(=O)NCc1ccccn1 | –

Structure (SMILES) | pEC50 [1] | Activity [3] | inhibition [4] | other results
CCOC(=O)c1nn(-c2ccc(OC(C)=O)cc2)c(=O)c2c(N)scc12 | 5.60 | 66.6% | 48.9% | Kb [5]: 0.0398 µM
